Reference: paper PMC9530613 (Redox Biology, 2022)
pIC50: −log10 of the molar value.

Key:
SH-SY5Y cells [1] = assay: Aβ1-42 amyloid toxicity assay, CCK-8; assay type: cell-based, human
Summary of the method: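 Human neuroblastoma SH-SY5Y cells in MEM-F12 (1:1) with 15% FBS, at 37 °C and 5% CO2, grown to 70% confluence. Monomer-rich Aβ1-42 (HFIP-treated, sonicated) added at 20 μM with or without varying test compound concentrations, ± I3MT3, for 24 h; scrambled Aβ peptide as control. CCK-8 added for 3 h at 37 °C, absorbance at 450 nm. One-way ANOVA with Tukey test.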

SH-SY5Y cells [2] = assay: Hydrogen peroxide cytotoxicity, SRB assay; assay type: cell-based, human; settings: in the presence of I3MT3
Summary of the method: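 SH-SY5Y cells (MEM-F12, 15% FBS, 37 °C, 5% CO2) exposed to 100 μM H2O2 ± test compound ± I3MT3 for 24 h at 37 °C. Fixed with 10% TCA for 1 h at 4 °C, washed, then stained 1 h at room temperature with 0.04% w/v SRB in 1% acetic acid. Washed with 1% acetic acid, dried, dye dissolved in 10 mM Tris base (pH 10.5), A510 read. One-way ANOVA with Tukey test.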

[3] = DPPH radical scavenging assay; assay type: biochemical; settings: read-out: IC50, DPPH radical scavenging; DPPH 150 μM, 30 min, room temperature
Summary of the method: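 Test compound at various concentrations incubated with DPPH (150 μM in 80% ethanol) for 30 min at room temperature. Radical scavenging read as absorbance at 517 nm.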

| pIC50 [3] | SMILES | effect of 3MST inhibitor on protective effect of sulfanegen against Aβ1-42 toxicity (SH-SY5Y cells [1]; Aβ1-42 20 μM + sulfanegen + I3MT3) | exacerbation of Aβ1-42 cytotoxicity, rise over Aβ1-42 alone (SH-SY5Y cells [1]; in the presence of I3MT3) [%] | exacerbation of H2O2 cytotoxicity, rise over H2O2 alone (SH-SY5Y cells [2]) [%] |
| --- | --- | --- | --- | --- |
| – | Cc1cc(=O)[nH]c(SCC(=O)c2cccc3ccccc23)n1 [I3MT3] | completely abolished | 10 | 20 |
| 3.85 | O=C1O[C@H]([C@@H](O)CO)C(O)=C1O [ascorbic acid] | – | – | – |
